Our source for the Activity values is ChEMBL document CHEMBL4145554, “Structure-activity relationships of talaumidin derivatives: Their neurite-outgrowth promotion in vitro and optic nerve regeneration in vivo” (Eur J Med Chem, 2018).

The structures appear in SMILES notation. Activity calls are given as the source filed them. No cut-off for these calls is given here.

One experiment deals with PC-12. Put plainly: Neurite-outgrowth promoting activity in NGF-differentiated rat PC12 cells assessed as increase in neurite length at 30 uM after 4 days by methylene blue staining based phase contrast microscopic method. It counts as functional, cell-based. In short, it runs like this:
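Cells seeded at 8 × 10^3 cells/cm2 in DMEM/10% HS/5% FBS/antibiotics, 24 h, 37 °C, 5% CO2; medium then switched to DMEM/2% HS/1% FBS with test sample plus 2 ng/mL NGF for 4 days, triplicate wells. Fixed in 4% paraformaldehyde, methylene blue stained; longest neurite of 5 differentiated cells in 5 random images per well measured, ≥100 cells per sample; Dunnett's t-test.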
For `Cc1ccc([C@H]2O[C@@H](c3ccc(C)cc3)[C@@H](C)[C@H]2C)cc1`, the outcome was Active.

With `Cc1c(-c2ccc(O)cc2)oc(-c2ccc(O)cc2)c1C`, the outcome was Active.

Regarding `COc1cc(C2OC(c3ccc4c(c3)OCO4)C(C)C2C)ccc1O` (racemic), the outcome was Active.

Consider `COc1cc(-c2oc(-c3ccc4c(c3)OCO4)c(C)c2C)ccc1O`, for which the result was Active.

Consider `Cc1c(-c2ccc3c(c2)OCO3)oc(-c2ccc3c(c2)OCO3)c1C`, for which the result was Active.

As to `Cc1ccc(-c2oc(-c3ccc(C)cc3)c(C)c2C)cc1`, the outcome was Active.

Consider `c1cc2c(cc1[C@@H]1CC[C@H](c3ccc4c(c3)OCO4)O1)OCO2`, for which the result was Active.

Consider `COc1ccc([C@H]2O[C@@H](c3ccc(OC)cc3)[C@@H](C)[C@H]2C)cc1`, for which the result was Active.

In the case of `C[C@@H]1[C@H](C)[C@H](c2ccc(O)cc2)O[C@@H]1c1ccc(O)cc1`, the result was Active.

`COc1ccc(-c2oc(-c3ccc(OC)cc3)c(C)c2C)cc1`: the result was Active.

Turning to `COc1cc([C@H]2O[C@@H](c3ccc(O)c(OC)c3)[C@@H](C)[C@H]2C)ccc1O`, the outcome was Active.

`C[C@@H]1[C@H](C)CO[C@@H]1c1ccc2c(c1)OCO2`: the outcome was inactive.

Take `COc1cc([C@H]2O[C@@H](c3ccc4c(c3)OCO4)[C@@H](C)[C@H]2C)ccc1O`: the outcome was Active.

Take `COc1cc(-c2oc(-c3ccc(O)c(OC)c3)c(C)c2C)ccc1O`: the result was Active.

`COc1cc([C@H]2O[C@H](c3ccc4c(c3)OCO4)[C@@H](C)[C@@H]2C)ccc1O`: the outcome was Active.

A further experiment relates to Mus musculus. Description: In vivo neurite-outgrowth promoting activity in C57BL/6 mouse assessed as regeneration of injured optic nerve by measuring GAP-43 positive axons extending over injury site at 30 uM measured 2 weeks post optic nerve injury by fluorescence microscopic method. The format is functional, organism-based. The gist of the method:
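Male mice, 9 weeks old, anesthetized with intraperitoneal sodium pentobarbital (30e40 mg/kg); optic nerve crushed with forceps 1 mm behind the eyeball. Longitudinal […] cryosections (OCT) stained with anti-GAP43 (1:250) plus fluorescent secondary; regenerating axons counted manually at […] from injury site, ≥8 sections per condition, 6 mice/group; Dunnett's t-test versus injury.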
Regarding `COc1cc(C2OC(c3ccc4c(c3)OCO4)C(C)C2C)ccc1O` (racemic), the outcome was Active.

For the compound `COc1cc([C@H]2O[C@H](c3ccc4c(c3)OCO4)[C@@H](C)[C@@H]2C)ccc1O`, the outcome was Active.
